Active and inactive are the calls of the source. The rule behind the calls is not given here.
How the values were obtained:
MT2 = test: Cytotoxicity against human MT2 cells by MTT assay; type: functional
In short: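 Human MT-2 cells, MTT colorimetric read-out. CC50 is the concentration giving 50% inhibition of MT-2 cell growth.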

[1] = test system: Human immunodeficiency virus 1; test: Antiviral activity against HIV1 3B in human MT2 cells by MTT assay; type: functional, organism-based; settings: for EC50: Human immunodeficiency virus 1, 3B
In short: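 HIV-1 IIIB infection of human MT-2 T-cells; MTT colorimetric read-out of cell protection. Antiviral curves were run in triplicate at each concentration.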

Compound | CC50 (MT2) | Activity [1] | EC50 [1]
Clc1ccc(Nc2nnc(Cc3ccccc3)o2)cc1 | 31 µM | inactive | 
Cc1cn([C@H]2C=C[C@@H](CO)O2)c(=O)[nH]c1=O [STAVUDINE] | > 100 µM |  | 1.6 µM
Cc1cc(Nc2nnc(Cc3c(Cl)cccc3Cl)o2)ccc1Cl | > 100 µM |  | 1.3 µM
Cc1cc(C)cc(Cc2nnc(Nc3ccc(Cl)cc3)o2)c1 | > 100 µM | inactive | 
Cc1ccnc2c1NC(=O)c1cccnc1N2C1CC1 [NEVIRAPINE] | > 10 µM |  | 
Clc1ccc(Nc2nnc(Cc3c(Cl)cccc3Cl)o2)cc1Cl | > 100 µM |  | 0.31 µM
Clc1ccc(Nc2nnc(Cc3cccc(Cl)c3)o2)cc1 | 32 µM |  | > 10 µM
FC(F)(F)c1cc(Nc2nnc(Cc3c(Cl)cccc3Cl)o2)ccc1Cl | 9 µM | inactive | 
COc1ccc(Cc2nnc(Nc3ccc(C)cc3)o2)cc1OC | 61 µM | inactive | 
COc1cc(Nc2nnc(Cc3c(Cl)cccc3Cl)o2)c(Cl)cc1Cl | 9 µM | inactive | 
Clc1ccc(Cc2nnc(Nc3ccc(Cl)cc3)o2)cc1 | > 100 µM | inactive | 
c1ccc(Cc2nnc(Nc3ccccc3)o2)cc1 | > 100 µM | inactive | 
O=C1Nc2ccc(Cl)cc2C(C#CC2CC2)(C(F)(F)F)O1 (single isomer, unassigned) [EFAVIRENZ] | 3 µM |  | 
Clc1ccc(Nc2nnc(Cc3c(Cl)cccc3Cl)o2)cc1 | 20 µM |  | 0.82 µM

From ChEMBL document CHEMBL1137600, “From docking false-positive to active anti-HIV agent” (J Med Chem, 2007)
